What all share (assay type): ADME, organism-based
A short description of data set [1]: Oral bioavailability in Lewis rat at 3 mg/kg. The settings on record: in vivo. In short, it runs like this:
(§1)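 Male Lewis rats were given a single intravenous 1 mg/kg or oral 3 mg/kg dose. Plasma levels were measured by LC-MS/MS on a 5 min formic acid water/acetonitrile gradient. Clearance, steady-state volume, terminal half-life and oral bioavailability were derived from the concentration-time profiles.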

A short description of data set [2]: Half life in Lewis rat at 1 mg/kg, iv. On the set-up: dose 1 mg/kg, route intravenous. The settings on record: in vivo. Summed up: as §1
The nature of data set [3]: Volume of distribution at steady state in Lewis rat at 1 mg/kg, iv. On the set-up: dose 1 mg/kg, route intravenous. The settings on record: in vivo, read-out: Vdss. Summed up:
as §1

Data set [4] can be described thus: Plasma clearance in Lewis rat at 1 mg/kg, iv. On the set-up: dose 1 mg/kg, route intravenous. Summed up: as §1

Where only a bound is given, the exact number is not on record here.

In data set [1], `Cc1nnc(-c2ccc(C)c(-c3ccc(C(=O)NCC4CC4)cc3)c2)o1` showed a bioavailability of 50%. In addition, the half-life in data set [2] was 9 h. In data set [3], the Vd stood at 2 L/kg. This compound gave a clearance in data set [4] below 10 mL/min/kg.
